Assay results reported in ChEMBL document CHEMBL1821704, “Diarylheptanoids from Curcuma kwangsiensis and their inhibitory activity on nitric oxide production in lipopolysaccharide-activated macrophages” (Bioorg Med Chem Lett, 2011).

Tests used:
RAW264.7 [1] = test: Cytotoxicity against mouse RAW264.7 cells at 100 uM after 24 hrs by MTT assay; format: cell-based; conditions: raw264.7, 24 h
RAW264.7 [2] = test: Inhibition of LPS-induced nitric oxide production in mouse RAW264.7 cells after 24 hrs by Griess reaction based spectrophotometry; format: functional, cell-based; conditions: RAW264.7, 24 h
Method in brief: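 Cells plated at 1 × 10⁵ cells/well and stimulated with LPS, with or without compound, for 24 h at 37 °C. Nitrite was read at 550 nm against a sodium nitrite standard curve. Triplicate wells; mean SD of three independent experiments.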

Compound	IC50 (RAW264.7 [2])	Activity (RAW264.7 [1])
C[C@]12CCC(=O)C=C1CC[C@@H]1[C@@H]2[C@@H](O)C[C@@]2(C)[C@H]1CC[C@]2(O)C(=O)CO [HYDROCORTISONE]		Non-toxic
COc1cc(CC[C@@H](O)C[C@H](O)CCc2ccc(O)c(O)c2)ccc1O	25.8 µM	Non-toxic
COc1cc(CCC(=O)C[C@@H](O)CCc2ccc(O)cc2)ccc1O	37.5 µM	Non-toxic
COc1ccc2c(c1)c(CC(=O)O)c(C)n2C(=O)c1ccc(Cl)cc1 [INDOMETHACIN]		Non-toxic
Oc1ccc(CC[C@@H](O)C[C@@H](O)CCc2ccc(O)cc2)cc1	> 100 µM	Non-toxic
CC(=O)O[C@H](CCc1ccc(O)cc1)C[C@@H](CCc1ccc(O)c(O)c1)OC(C)=O	10.7 µM	Non-toxic
CC(=O)O[C@@H](CCc1ccc(O)c(O)c1)C[C@@H](O)CCc1ccc(O)cc1	9.52 µM	Toxic
CC(=O)O[C@H](CCc1ccc(O)cc1)C[C@H](O)CCc1ccc(O)cc1	32 µM	Non-toxic
O=C(CCc1ccc(O)cc1)C[C@@H](O)CCc1ccccc1	75.7 µM	Non-toxic

The next lines start with results.

IC50 (RAW264.7 [2])	Compound	Activity (RAW264.7 [1])
35.5 µM	CC(=O)O[C@H](CCc1ccc(O)c(O)c1)C[C@H](O)CCc1ccc(O)c(O)c1	Toxic
7.98 µM	CC(=O)O[C@H](CCc1ccc(O)c(O)c1)C[C@@H](CCc1ccc(O)c(O)c1)OC(C)=O	Toxic
9.52 µM	CC(=O)O[C@H](CCc1ccc(O)c(O)c1)C[C@H](O)CCc1ccc(O)cc1	Toxic
3.13 µM	Oc1ccc(CC[C@H](O)C[C@H](O)CCc2ccc(O)c(O)c2)cc1 (relative stereo)	Toxic
11.5 µM	Oc1ccc(CC[C@@H](O)C[C@H](O)CCc2ccc(O)c(O)c2)cc1	Non-toxic
2.81 µM	COc1cc(CC[C@@H](O)C[C@@H](O)CCc2ccc(O)cc2)ccc1O (relative stereo)	Non-toxic
82.8 µM	O=C(CCc1ccc(O)cc1)C[C@@H](O)CCc1ccc(O)c(O)c1	Non-toxic
> 100 µM	Oc1ccc(CC[C@@H](O)C[C@H](O)CCc2ccc(O)cc2)cc1 [(+)-HANNOKINOL]	Non-toxic
2.41 µM	COc1cc(CC[C@@H](O)C[C@@H](O)CCc2ccc(O)cc2)cc(O)c1O (relative stereo)	Toxic
9.37 µM	COc1cc(CCC(=O)C[C@@H](O)CCc2ccc(O)c(O)c2)ccc1O	Toxic
